Reference: the RNAGym collection of RNA variant scans (doi:10.1126/science.aae0568)
Fewer inactive variants are shown than the library holds.

B1: tRNA (parent)
chain: GUUCCGUUGGCGUAAUGGUAACGCGUCUCCCUCCUAAGGAGAAGACUGCGGGUUCGAGUCCCGUACGGAACG

Variants of: B1
Assay: yeast fitness relative to wild type (ratio to wild type); higher = fitter; tRNA-Arg(CCU), competitive growth, 37 C, YPD
Outline: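 Genotype frequency changes were the basis for Darwinian fitness relative to wild type. The frequencies came from 100-nucleotide paired-end sequencing of gene amplicons from the start population and each end population of pooled yeast strains with tRNA-Arg(CCU) gene variants at the native locus. Competition ran in YPD at 37°C for 24 hours in six replicates, genotypes needed ≥ 100 starting reads, and estimates < 0.5 were set to 0.5.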

Row | Variant | yeast fitness
1 | GUUCCGUUGGCGUAAUGCUAACGCGUCUCCCUCCUAAGGAGAAGACUGCGGGUUCGAGUGCCGUACGGACCG [G18C C60G A70C] | ≤ 0.5
2 | GUUCCGUUGGCGUAAUGCUAACGCGUCUGCCUCCUAAGGAGAAGACCGCGGGUUCGAGUCCCGUACGGAACG [G18C C29G U47C] | ≤ 0.5
3 | GUUCCGUUGGCGUAAUGCUAACGUGUCUCCCUCCUAAGGAGAAGACUGCGGGUUCGAGUCCCGUACGGAACG [G18C C24U] | 0.641
4 | GUUCCGUUGGCGUAAUGCUAACGCGUCUCCCUCCUAAGGAGAAGACUGGGGGUUCGAGUCCCGUUCGGAACG [G18C C49G A65U] | 0.66
5 | GUUCCGUUGGCGUAAUGCUAACGCGUCUUCCUCCUAAGGAGAAGAUUGCGGGUUCGGGUCCCGUACGGAACG [G18C C29U C46U A57G] | 0.636
6 | GUUCCGUUGGCGUAAUGCUAACGCGUCUCUCUCCUAAGGAGAAGCCUGCGGGUUCGAGUCCCGUACGGUACG [G18C C30U A45C A69U] | ≤ 0.5
7 | GUUCCGUUGGCGUAAUGCUAACGCGUCUCCGUCCUAAGGAGGAGACUGCGGGUUCGAGUCCCGUACGGAACG [G18C C31G A42G] | 0.505
8 | GUUCCGUUGGCGUAAUGCUAACGCGUCUCCCUCCUAAGGAGAAGACUGCGGGUUCGAGUGCCGUACGGAACG [G18C C60G] | ≤ 0.5
9 | GUUCCGUUGGCGUAAUGCUAACGCGUCUCCCUCCUAAGGAGAAGACUGUGGGUUCGAGUCCCGUACGGAACG [G18C C49U] | 0.607
10 | GUUCCGUUGGCGUAAUGCUAACGCGUCUCCCUCCUAAGGAGAAGACUGGGGGUUCGAGUCCCGUACGGAACG [G18C C49G] | 0.734
11 | GUUCCGUUGGCGUAAUGCUAACCCGUCUCCCUCCUAAGAAGAAGACUGCGGGUUAGAGUCCCGUACGGAACG [G18C G23C G39A C55A] | 0.696
12 | GUUCCGUUGGCGUAAUGCUAACGCGUCUCUCUUCUAAGGAGAAGACUGUGGGUUCGAGUCCCGUACGGAACG [G18C C30U C33U C49U] | 0.608
13 | GUUCCGUUGGCGUAAUGCUAACGCGUCUCCCUCCUAAGGAGAAGAUUGCGGGUUCGAGUCCCGUACGGAACG [G18C C46U] | 0.626
14 | GUUCCGUUGGCGUAAUGCUAACGCGUCUCCCUCCUAAGGAGAAGAAUGCGGGUUCGAGUCCCGUACGGAACG [G18C C46A] | 0.726
15 | GUUCCGUUGGCGUAAUGCUAACACCUCUCCCUCCUAGGGAGACGACUGCGGGUUGGAGUCCCGUACGAAACG [G18C G23A G25C A37G A43C C55G G68A] | 0.551
16 | GUUCCGUUGGCGUAAUGCUAACGCGUCUCCCUACUAAGCACAACACUGCGGGUUCGAGUCCCGUACGGAACG [G18C C33A G39C G41C G44C] | ≤ 0.5
17 | GUUCCGUUGGCGUAAUGCUAACGCGUCUCUCUCCUAAGGAGGAGACUGCGGGUUAGAGUCCCGUACGGAACG [G18C C30U A42G C55A] | 0.533
18 | GUUCCGUUGGCGUAAUGCUAACGCGUCUCCAUCCUAGGGAGAAGACUGCGGGUUCGACUCCCGUACGGAACG [G18C C31A A37G G58C] | ≤ 0.5
19 | GUUCCGUUGGCGUAAUGCUAACGCGUAACCCUCCUAAGGAGUAGACUGCGGGUUCGAGUCCCGUACGGAACG [G18C C27A U28A A42U] | ≤ 0.5

Row | Variant | yeast fitness
20 | GUUCCGUUGGCGUAAUGCUAACGCGUCUCCCUGCUAAGGGGAAGACUGCGGGUUCGAAUCCCGAACGGAACG [G18C C33G A40G G58A U64A] | 0.59
21 | GUUCCGUUGGCGUAAUGCUAACGCGUCUCCCUCCUAAGGAGAAGACUGCGGGUUCGAGUGCCGUGCGGAACG [G18C C60G A65G] | 0.544
22 | GUUCCGUUGGCGUAAUGCUAACGCGUCUUCCUCCUAGGGAGAAGACUGCGGGUUCGAGUCCCGUACGGAACG [G18C C29U A37G] | ≤ 0.5
23 | GUUCCGUUGGCGUAAUGCUAACCCGUCUCCCUCCUAAGGAGAAGACUGCGGGUUCGAGUCCCGUACGGAACG [G18C G23C] | 0.577
24 | GUUCCGUUGGCGUAAUGCUAACACGUCUCCCUCCUAAGGAGAAGACUGCGGGUUCGAGUCCCGUACGGAACG [G18C G23A] | ≤ 0.5
25 | GUUCCGUUGGCGUAAUGCUAACGCGUAUCCCUCCUAAGGAGAAGACUGCGGGUUUGAGUCCCCUACGGAACG [G18C C27A C55U G63C] | ≤ 0.5
26 | GUUCCGUUGGCGUAAUGCUAACGCGUCUCCCUCCUAAGGAGAAGACUGCGGGUUCGAGUUCCGUACGGAUCG [G18C C60U A70U] | ≤ 0.5
27 | GUUCCGUUGGCGUAAUGCUAACGCGUAUCCCUCCUAAGGAGAAGACUGCGGGUUCGAGUCCCGUACGGAACG [G18C C27A] | 0.555
28 | GUUCCGUUGGCGUAAUGCUAACGCGUGUCCCUCCUAAGGAGAAGACUGCGGGUUCGAGUCCCGUACGGAACG [G18C C27G] | 0.61
29 | GUUCCGUUGGCGUAAUGCUAACGCGUUUCCCUCCUAAGGAGAAGACUGCGGGUUCGAGUCCCGUACGGAACG [G18C C27U] | 0.71
30 | GUUCCGUUGGCGUAAUGCUAACGCGUCUCGCUCCUAAGGAGAAGACUGCGGGUUCGAGUCCCGUCCGGAACG [G18C C30G A65C] | 0.541
31 | GUUCCGUUGGCGUAAUGCUAACGCGUUUCCCUCCUAAGGAGAAGACUGCGGGUUCGAGUCCCGUACGGCACG [G18C C27U A69C] | 0.502
32 | GUUCCGUUGGCGUAAUGCUAACACCUCUCCCUCCUAGGGAGACGACUGCGGGUUCGAGUCCCGUCCGGAACG [G18C G23A G25C A37G A43C A65C] | ≤ 0.5
33 | GUUCCGUUGGCGUAAUGCUAACGCGUCUUCCUCCUAAGGAGAAGACUGGGGGUUCGAGUCCCGUACGGAACG [G18C C29U C49G] | ≤ 0.5
34 | GUUCCGUUGGCGUAAUGCUAACGCGUCUGCGUCCUAAGGAGAAGACUGCGGGUUCGCGUCCCGUACGGAACG [G18C C29G C31G A57C] | 0.549
35 | GUUCCGUUGGCGUAAUGCUAACGGGUCUCCCUCCUAAGGAGAAGACUGGGGGUUCGAGUCUCGUACGGAACG [G18C C24G C49G C61U] | ≤ 0.5
36 | GUUCCGUUGGCGUAAUGCUAACGCGUCUCCCUACUAAGGAGAAGACUGCGGGUUCGAGUCCCGUACGGAACG [G18C C33A] | 0.592
37 | GUUCCGUUGGCGUAAUGCUAACCCGUCUCCCUCCUAAGGAGAAGACUGCGGGAUCGAGUCCCGUACGGCACG [G18C G23C U53A A69C] | ≤ 0.5
